Measurements collected from several papers.
SLC6A3: Sodium-dependent dopamine transporter (SLC6A3, Homo sapiens, UniProt Q01959)
CHEK1: Serine/threonine-protein kinase Chk1 (CHEK1, Homo sapiens, UniProt O14757)
PDE10A: cAMP and cAMP-inhibited cGMP 3',5'-cyclic phosphodiesterase 10A (PDE10A, Homo sapiens, UniProt Q9Y233)
PTPN22: Tyrosine-protein phosphatase non-receptor type 22 (PTPN22, Homo sapiens, UniProt Q9Y2R2)
ACLY: ATP-citrate synthase (ACLY, Homo sapiens, UniProt P53396)
PRMT1: Protein arginine N-methyltransferase 1 (PRMT1, Homo sapiens, UniProt Q99873)
PANK3: Pantothenate kinase 3 (PANK3, Homo sapiens, UniProt Q9H999)
HDAC5: Histone deacetylase 5 (HDAC5, Homo sapiens, UniProt Q9UQL6)
TLR8: Toll-like receptor 8 (TLR8, Homo sapiens, UniProt Q9NR97)
DDR2: Discoidin domain-containing receptor 2 (DDR2, Homo sapiens, UniProt Q16832)

O=S(=O)(O)OC[C@H]1O[C@@](COS(=O)(=O)O)(O[C@H]2O[C@H](COS(=O)(=O)O)[C@@H](OS(=O)(=O)O)[C@H](OS(=O)(=O)O)[C@H]2OS(=O)(=O)O)[C@@H](OS(=O)(=O)O)[C@@H]1OS(=O)(=O)O
IC50 (Coagulation factor XI (F11, Homo sapiens, UniProt P03951); enzyme activity, inhibitor, absorbance; pH 7.4): > 4000 µM

CSc1ccc(/C=C2/C(C)=C(CC(=O)O)c3cc(F)ccc32)cc1
IC50 (Dual specificity calcium/calmodulin-dependent 3',5'-cyclic nucleotide phosphodiesterase 1C (PDE1C, Homo sapiens, UniProt Q14123); enzyme activity, inhibitor): > 100 µM

c1ccc(CCC2CCN(CCCn3nnnc3C(c3ccccc3)c3ccccc3)CC2)cc1
IC50 (SLC6A3; transporter uptake, inhibitor): 0.726 µM

CC(C)(C)OC(=O)NCCCCOc1ccc(Cl)cc1NC(=O)Nc1cnc(C#N)cn1
IC50 (CHEK1; enzyme activity, inhibitor): 8.37 µM

COc1ccc2c(c1)C(CC(=O)Nc1cccnc1)=C(C)/C2=C/c1cc(OC)c(OC)c(OC)c1
IC50 (PDE10A; enzyme activity, inhibitor, FP): 0.3 µM

COC(=O)Cc1ccc2c(c1)NC(=O)c1ccc(-c3cn(C)cn3)cc1N2
IC50 (CHEK1; enzyme activity, inhibitor): 7.81 µM

COc1cc(N2CCN(C)CC2)ccc1Nc1ncc2c(n1)N(C)c1ccccc1C(=O)N2CC(F)(F)F
IC50 (Activated CDC42 kinase 1 (TNK2, Homo sapiens, UniProt Q07912); cell-free assay, TR-FRET): 5 µM

O=C1CSC(=S)N1NC(=S)SSC(=S)NN1C(=O)CSC1=S
IC50 (PTPN22; enzyme activity, inhibitor, fluorescence; pH 6.5): 3 µM

COc1cc2c(cc1OCc1ccncc1)Nc1cc(-c3ccc([N+](=O)[O-])c(OC)c3)ccc1C(=O)N2
IC50 (CHEK1; enzyme activity, inhibitor): 0.00517 µM

C=C1CC[C@@H]([C@H](C)CC(=O)/C=C(\C)C(=O)O)[C@@]12CCC1=C2CC[C@H]2C(C)(C)C(=O)CC[C@]12C
IC50 (ACLY; enzyme activity, inhibitor): > 20 µM

N=C(NCCCSC[C@H]1O[C@@H](n2cnc3c(NCCCc4ccccc4)ncnc32)[C@H](O)[C@@H]1O)NC1CC1
IC50 (PRMT1; enzyme activity, inhibitor, fluorescence): 1.18 µM

Fc1ccc(C(c2ccc(F)cc2)c2nnnn2CCCCN2CCC(c3ccccc3)CC2)cc1
IC50 (SLC6A3; transporter uptake, inhibitor): 0.0557 µM

COCCNC(=O)Nc1ccc2nc(-c3cccs3)c(-c3cccs3)nc2c1
IC50 (Acetyl-coenzyme A synthetase, cytoplasmic (ACSS2, Homo sapiens, UniProt Q9NR19); enzyme activity, inhibitor, absorbance): ~0.6 µM

COc1ccc(-c2nsc(NC(=O)[C@@H]3C[C@H]3C)c2C)cc1
IC50 (Metabotropic glutamate receptor 5 (GRM5, Homo sapiens, UniProt P41594); calcium signal, antagonist): 0.118 µM

CC(C)n1nnc(-c2cc(O)cc(Nc3ncnn4ccc(CN5CCC(N)CC5)c34)c2)n1
IC50 (AP2-associated protein kinase 1 (AAK1, Homo sapiens, UniProt Q2M2I8); enzyme activity, inhibitor): 0.0002 µM

COc1cc(O)c(C(CC(=O)Nc2ccc(C)cc2)c2ccc3c(c2)OCO3)c(OC)c1 (stereo not shown)
IC50 (Nuclear receptor ROR-gamma (Mus musculus, UniProt P51450); reporter gene): > 50 µM

CN(CCOc1ccc(CC2SC(=O)NC2=O)cc1)c1ccccn1 (stereo not shown)
IC50 (PANK3; enzyme activity, inhibitor, ATP luminescence): 1.7 µM

N=C(NCCCO)NCCCSC[C@H]1O[C@@H](n2cnc3c(NCCCc4ccccc4)ncnc32)[C@H](O)[C@@H]1O
IC50 (PRMT1; enzyme activity, inhibitor, fluorescence): 4.9 µM

COc1ccc(CNc2c(CO)cnc3c(C4CC4)cc(C#N)cc23)cn1
IC50 (PDE10A; enzyme activity, inhibitor): > 10 µM

Clc1ccc(C(c2ccc(Cl)cc2)c2nnnn2CCCCN2CCC(Cc3ccccc3)CC2)cc1
IC50 (SLC6A3; transporter uptake, inhibitor): 0.172 µM

O=C(O)C1=CCCN(CCON=C(c2ccccc2)c2ccccc2)C1
IC50 (Sodium- and chloride-dependent GABA transporter 1 (Slc6a1, Rattus norvegicus, UniProt P23978); ligand displacement, radioligand): 0.39 µM

CCCC[C@H](NC(=O)C1CN(C)C1)c1ncc(-c2cc3ccccc3nc2OC)[nH]1
IC50 (HDAC5; enzyme activity, inhibitor): > 30 µM

CC/C=C\C/C=C\C/C=C\C/C=C\C/C=C\CCCC(=O)O
IC50 (DNA topoisomerase 1 (TOP1, Homo sapiens, UniProt P11387); enzyme activity, inhibitor): 20 µM

CCN(CC)C(=O)c1cnn2c(-c3cccc(C(F)(F)F)c3)ccnc12
IC50 (TLR8; reporter gene): > 20 µM

COc1cc(-c2ccc3c(c2)Nc2ncccc2NC3=O)ccc1[N+](=O)[O-]
IC50 (CHEK1; enzyme activity, inhibitor): > 10 µM

Clc1ccc(C(c2ccccc2)c2nnnn2CCCN2CCC(CCCc3ccccc3)CC2)cc1 (stereo not shown)
IC50 (SLC6A3; transporter uptake, inhibitor): 0.843 µM

Cc1ccc(NC(=O)c2ccc(C)c(C(F)(F)F)c2)cc1C#Cc1nn(C2CCC(O)CC2)c2ncnc(N)c12 (stereo not shown)
IC50 (DDR2; enzyme activity, inhibitor, radiometric): 0.065 µM

Cc1cccc(-c2ccnc3c(C(=O)O)cnn23)c1
IC50 (TLR8; reporter gene): > 20 µM

OC1CCC(NCc2ccc3c(c2)Cc2c-3n[nH]c2-c2ccc[nH]2)CC1 (stereo not shown)
IC50 (CHEK1; enzyme activity, inhibitor): 1.66 µM

Clc1ccc(CC2CCN(CCCCn3nnnc3C(c3ccccc3)c3ccccc3)CC2)cc1Cl
IC50 (SLC6A3; transporter uptake, inhibitor): 0.488 µM

O=c1cc(-c2ccc(-c3[nH]nc4c3Cc3cc(O)ccc3-4)cc2)cc[nH]1
IC50 (CHEK1; enzyme activity, inhibitor): 1.25 µM

CC(=O)SCCNC(=O)CCNC(=O)[C@H](O)C(C)(C)COP(=O)(O)OP(=O)(O)OC[C@H]1O[C@@H](n2cnc3c(N)ncnc32)[C@H](O)[C@@H]1OP(=O)(O)O
IC50 (PANK3; enzyme activity, inhibitor): 0.17 µM

CCN(CC)C(=S)SSC(=S)N(CC)CC
IC50 (PTPN22; enzyme activity, inhibitor, fluorescence; pH 6.5): 47 µM

COC(=O)Cc1ccc2c(c1)NC(=O)c1ccc(-c3cccc4ccccc34)cc1N2
IC50 (CHEK1; enzyme activity, inhibitor): > 10 µM

Nc1ccc(-c2ccncc2)cc1NC(=O)N1CCCC1
IC50 (HDAC5; enzyme activity, inhibitor): > 33.3 µM

Clc1ccc(C(c2ccccc2)c2nnnn2CCCCN2CCN(CCCc3ccccc3)CC2)cc1 (stereo not shown)
IC50 (SLC6A3; transporter uptake, inhibitor): 0.415 µM

CCn1ncc2c1-c1cnc(N)c(c1)O[C@H](C)c1cc(F)ccc1-c1nn(C)nc1C2
IC50 (Leukocyte tyrosine kinase receptor (LTK, Homo sapiens, UniProt P29376); enzyme activity, inhibitor, radiometric): 0.0058 µM

C#CCNC(=N)NCCCSC[C@H]1O[C@@H](n2cnc3c(NCCCc4ccccc4)ncnc32)[C@H](O)[C@@H]1O
IC50 (PRMT1; enzyme activity, inhibitor, fluorescence): 2.09 µM

Fc1ccc(C(c2ccc(F)cc2)c2nnnn2CCCCN2CCC(Cc3ccccc3)CC2)cc1
IC50 (SLC6A3; transporter uptake, inhibitor): 0.0579 µM

C/C(=N\O)c1ccc(-c2cccc(O)c2)c(Cl)c1O
IC50 (Solute carrier family 2, facilitated glucose transporter member 1 (SLC2A1, Homo sapiens, UniProt P11166); transporter uptake, inhibitor, radiometric): 15.7 µM

O=C(N[C@@H]1CC[C@@H](c2cccc(F)c2F)CN(CC(F)(F)F)C1=O)N1CCC(n2c(=O)[nH]c3ncccc32)CC1
IC50 (ATP-binding cassette sub-family C member 4 (ABCC4, Homo sapiens, UniProt O15439); transporter uptake, inhibitor; HEK293; cell membranes): 42.4 µM

Cc1cc(-c2ccnc3cc(Cl)ccc23)ccc1O
IC50 (TLR8; reporter gene, antagonist): 0.001 µM

COc1cc(-c2ccc3c(c2)Nc2ccc(CC(=O)N4CCCC(O)C4)cc2NC3=O)ccc1Cl (stereo not shown)
IC50 (CHEK1; enzyme activity, inhibitor): 0.0148 µM

COc1ccc(-c2ccccc2)cc1NS(=O)(=O)c1cc(Cl)cc(Cl)c1O
IC50 (ACLY; enzyme activity, inhibitor): 0.46 µM

COc1ccc2c(Oc3ccc4c(C(=O)Nc5ccccc5N)cccc4c3)ccnc2c1
IC50 (Ephrin type-B receptor 4 (EPHB4, Homo sapiens, UniProt P54760); enzyme activity, inhibitor): > 0.5 µM

Cc1ccc(C(=O)Nc2ccc(Oc3cc4cnn(C)c4cc3-c3cn[nH]c3)c(F)c2)c(=O)n1-c1ccc(F)cc1
IC50 (DDR2; enzyme activity, inhibitor, radiometric): 0.041 µM
